Experimental data from different studies.
Target: Interleukin-1 receptor-associated kinase 4 (IRAK4, Homo sapiens, UniProt Q9NWZ3)
One construct used (Q9NWZ3 1-460): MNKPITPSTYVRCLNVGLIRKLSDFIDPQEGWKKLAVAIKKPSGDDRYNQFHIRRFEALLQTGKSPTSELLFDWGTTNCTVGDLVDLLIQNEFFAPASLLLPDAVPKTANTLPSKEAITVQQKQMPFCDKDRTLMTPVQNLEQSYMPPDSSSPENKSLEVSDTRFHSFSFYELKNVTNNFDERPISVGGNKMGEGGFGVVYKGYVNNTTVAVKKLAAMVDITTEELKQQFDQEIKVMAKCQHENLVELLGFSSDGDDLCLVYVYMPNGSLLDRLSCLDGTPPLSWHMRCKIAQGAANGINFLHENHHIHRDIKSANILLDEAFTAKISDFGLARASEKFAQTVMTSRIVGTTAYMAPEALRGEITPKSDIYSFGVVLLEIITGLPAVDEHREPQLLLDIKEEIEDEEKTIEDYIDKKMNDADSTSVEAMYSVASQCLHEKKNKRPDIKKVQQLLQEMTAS

CC(=O)Nc1c(C(C)=O)c(=O)n(C)c2nc(-c3ccc(Cl)cc3Cl)c(-c3ccc(Cl)cc3)cc12
remaining binding (cell-free assay, competition with immobilised ligand; 1 µM): 100%

CN(C)C1CCN(CC#Cc2nn(C3CCCC3)c3nc(NCc4ccccc4)ncc23)C1 (stereo not shown)
inhibition (enzyme activity, inhibitor, FRET; 0.1 µM): 0%

Oc1cccc(-c2nc(N3CCOCC3)c3oc4ncccc4c3n2)c1
remaining signal (cell-free assay; 0.5 µM): 104%

CNCc1ccccc1-c1csc([C@@H](C)Nc2nc(C)nc3cc(OC)c(OC)cc23)c1
remaining binding (cell-free assay, competition with immobilised ligand; 1 µM): 76%

Cc1sc(C(=O)NC2COC2)cc1-n1cc(NC(=O)Nc2c(F)cccc2Cl)cn1
remaining activity (enzyme activity, inhibitor; 10 µM): 103%

CS(=O)(=O)N1CCCC(NC(=O)[C@H](CCC2CCCCC2)NC(=O)c2ccc(CNC(=O)c3cnc4ccccn34)cc2)C1 (stereo partly shown)
remaining binding (cell-free assay, competition with immobilised ligand; 0.1 µM): 100%

FC(F)c1nc2ccccc2n1-c1nc(N2CCOCC2)nc(N2CCOCC2)n1
remaining activity (enzyme activity, inhibitor; 10 µM): 102%

O=C(CSc1nc2nccnc2c(=O)n1CCc1ccccc1)Nc1nccs1
inhibition (enzyme activity, inhibitor; 10 µM): 10%

CN1CC(Oc2cnc(C#N)cc2-c2ccn3nc(NC(=O)C4CC4)cc3c2)C1
inhibition (enzyme activity, inhibitor; 1 µM): 1%

O=C1Nc2ccc(Cl)cc2C1=Cc1cc(Cl)c(O)c(Cl)c1
remaining signal (cell-free assay; 0.5 µM): 101%

CNC(=O)c1ccc(Nc2ncc(C(F)(F)F)c(NCc3nccnc3N(C)S(C)(=O)=O)n2)cc1
remaining binding (cell-free assay, competition with immobilised ligand; 0.1 µM): 92%

CNC(=O)c1cc(Oc2ccc(NC(=O)Nc3ccc(Cl)c(C(F)(F)F)c3)cc2)ccn1
remaining signal (cell-free assay; 0.5 µM): 99.6%

CSc1nc(C)c(-c2ccnc(Nc3ccc(N4CCOCC4)cc3)c2)[nH]1
inhibition (enzyme activity, inhibitor; 10 µM): 45.8%

COc1cc2c(Nc3ccc(Br)cc3F)ncnc2cc1OCC1CCN(C)CC1
remaining signal (cell-free assay; 0.5 µM): 35.3%

Cc1ccc(C(=O)NCc2ccsc2)cc1C#Cc1cn(C(C)C)c2ncnc(N)c12
activity vs control (enzyme activity, inhibitor; 1 µM): 88%

CC(C)(O)[C@H]1CC[C@H](Nc2ccc3ncc(-c4cccc(C(F)(F)F)c4)n3n2)CC1
remaining activity (enzyme activity, inhibitor; 1 µM): 64.2%

CCN(CC)CCNC(=O)c1c(C)[nH]c(/C=C2\C(=O)Nc3ccc(F)cc32)c1C
inhibition (enzyme activity, inhibitor; 0.3 µM): 28%

COc1cc2ncnc(Nc3ccc(Oc4ccccc4)c(C)c3C)c2cc1OC
inhibition (enzyme activity, inhibitor; 1 µM): -4%

F[C@@H]1CCN(c2nccc(-c3cnn4ncccc34)n2)C1
remaining binding (binding; 1 µM): 100%

CC(C)(C)c1nc(-c2cccc(NS(=O)(=O)c3c(F)cccc3F)c2F)c(-c2ccnc(N)n2)s1
remaining activity (enzyme activity, inhibitor, radiometric; 1 µM): 103%

CC/C(=N\NC(=O)NCc1cccc(O)c1)c1ccc(O)c(C)c1O
inhibition (enzyme activity, inhibitor; 0.1 µM): -0.4%

CNc1cccc2cc(C(=O)Nc3ccc(C(=O)O)cc3)c(=O)[nH]c12
inhibition (enzyme activity, inhibitor; 10 µM): 7.7%

N#Cc1ccc(Nc2ccc3[nH]c(=O)[nH]c3c2)c(Cl)c1
remaining binding (cell-free assay, competition with immobilised ligand; 1 µM): 100%

Cc1cnc(NC2CCOCC2)nc1-n1cnc(C(=O)NC(CN)c2cc(F)cc(Cl)c2)c1 (stereo not shown)
remaining activity (enzyme activity, inhibitor, radiometric; 1 µM): 104%

N#CC1(c2ccccn2)CCN(Cc2cc(C(=O)N3CCCC3)c(=O)n3ccccc23)CC1
remaining binding (cell-free assay, competition with immobilised ligand; 1 µM): 100%

COc1cc(Cl)c(C(=O)N[C@@H](CN[C@H]2CC[C@@H](N)CC2)Cc2ccc(C#N)cc2)cc1-c1ccc(CN[C@H](C)c2ccc(C)cc2)o1
remaining activity (enzyme activity, inhibitor; 1 µM): 89%

COc1cc(/C=C/C(=O)CC(=O)/C=C/c2ccc(O)c(OC)c2)ccc1O
activity vs control (enzyme activity, inhibitor; 1 µM): 71%

Cc1nccc(COC(=O)N2C[C@@H]3[C@@H](CNC(=O)c4ccc5[nH]nnc5c4)[C@@H]3C2)n1
remaining binding (cell-free assay, competition with immobilised ligand; 1 µM): 87%

FC(F)(F)Oc1cccc(-c2cnc3ccc(-c4ccncc4)nn23)c1
activity vs control (enzyme activity, inhibitor, radiometric; 5 µM): 10%

COc1cc(Nc2cnc(C#N)c(O[C@H](C)CN(C)C)n2)ncc1-c1cnn(C)c1
remaining activity (enzyme activity, inhibitor, radiometric; 10 µM): 25%

Cc1cc(C)c(-n2ccn3nc(-c4cccnc4)cc23)cc1NC(=O)c1cc(C#N)cc(S(F)(F)(F)(F)F)c1
remaining binding (cell-free assay, competition with immobilised ligand; 0.1 µM): 100%
